Values belong to the compound of their own block, whether it stands above or below them. Square brackets hold non-standard residues; d marks the D form. Peptide text beside a SMILES is read from it. dTrp(2-Me) = Cc1[nH]c2ccccc2c1C[C@@H](N)C(=O)O
How the values were obtained:
[1] = molecular target: T1, Growth hormone secretagogue receptor type 1 (Homo sapiens, UniProt Q92847); test: Displacement of [125I-His9]ghrelin from human GHS1a receptor expressed in LLC PK1 cells; assay type: cell-based
In short: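 Membranes from LLC PK-1 cells transiently electroporated with hGHS-R1a (harvested about 48 h), 10 µg protein, incubated 60 min at 25 °C with 60 pM 125I-His9-ghrelin in Tris pH 7.3/MgCl2/EDTA/bacitracin buffer. Filtered, washed, gamma counted; nonspecific binding with 10 µM ghrelin. Triplicates, at least three experiments.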

[2] = molecular target: T1, Growth hormone secretagogue receptor type 1; test: Activity at human GHS1a receptor expressed in CHO cells assessed as intracellular calcium mobilization relative to 0.1 uM ghrelin; assay type: functional, cell-based
[3] = molecular target: T1, Growth hormone secretagogue receptor type 1; test: Antagonist activity at human GHS1a receptor expressed in CHO cells assessed as inhibition of ghrelin-induced intracellular calcium mobilization; assay type: functional, cell-based
In short: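 Calcium flux (Fluo-4AM, ex 485/em 525 nm) in CHO cells transiently expressing hGHS-R1a. Antagonist inhibition curves against 0.1 µM ghrelin give IC50; Kb by Cheng-Prusoff, with Schild analysis of ghrelin EC50 shifts for pA2 and exact Kb. Signal as percentage of 10 µM ghrelin response; duplicates, at least three experiments.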

Rattus norvegicus [4] = test: Stimulation of cumulative food intake per 100 g body weight in Sprague-Dawley rat at 160 ug/kg, sc at 6 hrs; assay type: functional
In short: (§1)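 Male Sprague-Dawley rats (125-150 g), singly housed and trained, given compound sc alone (cumulative food intake as g/100 g body weight, weighed hourly to 6 h); percentage variation calculated as (compound minus hexarelin 80 µg/kg intake)/hexarelin intake at 6 h. Mean ± SEM, ANOVA with Dunnett's test.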

Rattus norvegicus [5] = test: Stimulation of cumulative food intake in Sprague-Dawley rat at 160 ug/kg, sc at 6 hrs relative to 80 ug/kg hexarelin; assay type: functional; in short: as §1
[6] = molecular target: T1, Growth hormone secretagogue receptor type 1; test: Agonist activity at human GHS1a receptor expressed in CHO cells assessed as induction of intracellular calcium mobilization; assay type: functional, cell-based; settings: for Activity: filed as partial agonist
In short: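 CHO cells transiently expressing hGHS-R1a via electroporation, Fluo-4AM loaded (1 µM, 1 h, 37 °C), calcium fluorescence read 60 s at ex 485/em 525 nm. EC50 from agonist dose-response curves, response as percentage of maximal signal from 10 µM ghrelin; triplicates, means of at least three experiments.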

Rattus norvegicus [7] = test: Inhibition of hexarelin-stimulated cumulative food intake in Sprague-Dawley rat at 20 ug/kg, sc at 6 hrs; assay type: functional
In short: (§2)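 Male Sprague-Dawley rats (125-150 g), singly housed, acclimated and trained. Compound given sc at 0, 20, 80, 160 or 320 µg/kg at -10 min, then hexarelin 80 µg/kg sc at time 0. Food weighed hourly for 6 h, normalized as g/100 g body weight; 7-8 determinations, one-way ANOVA with Dunnett's test.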

Rattus norvegicus [8] = test: Inhibition of hexarelin-stimulated cumulative food intake in Sprague-Dawley rat at 80 ug/kg, sc at 6 hrs; assay type: functional; in short: as §2
Rattus norvegicus [9] = test: Inhibition of hexarelin-stimulated cumulative food intake in Sprague-Dawley rat at 160 ug/kg, sc at 6 hrs; assay type: functional; in short: as §2
Rattus norvegicus [10] = test: Inhibition of hexarelin-stimulated cumulative food intake in Sprague-Dawley rat at 320 ug/kg, sc at 6 hrs; assay type: functional; in short: as §2
Rattus norvegicus [11] = test: Effect on growth hormone secretion in Sprague-Dawley rat at 160 ug/kg, sc; assay type: functional
In short: (§3)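 Male 10-day-old Sprague-Dawley pups (~25 g), groups of eight, separated from dams 1 h before. Compounds in DMSO diluted with saline, sc; hexarelin 80 µg/kg, test compound 160 µg/kg; with combined treatment compound given 10 min before hexarelin. Killed 15 min later; plasma GH by rat GH enzyme immunoassay, ng/mL.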

Rattus norvegicus [12] = test: Stimulation of cumulative food intake in Sprague-Dawley rat at 80 ug/kg, sc at 6 hrs; assay type: functional; in short: as §1
Rattus norvegicus [13] = test: Effect on growth hormone secretion in Sprague-Dawley rat at 80 ug/kg, sc; assay type: functional; in short: as §3

T1 sequence (Q92847 whole entry): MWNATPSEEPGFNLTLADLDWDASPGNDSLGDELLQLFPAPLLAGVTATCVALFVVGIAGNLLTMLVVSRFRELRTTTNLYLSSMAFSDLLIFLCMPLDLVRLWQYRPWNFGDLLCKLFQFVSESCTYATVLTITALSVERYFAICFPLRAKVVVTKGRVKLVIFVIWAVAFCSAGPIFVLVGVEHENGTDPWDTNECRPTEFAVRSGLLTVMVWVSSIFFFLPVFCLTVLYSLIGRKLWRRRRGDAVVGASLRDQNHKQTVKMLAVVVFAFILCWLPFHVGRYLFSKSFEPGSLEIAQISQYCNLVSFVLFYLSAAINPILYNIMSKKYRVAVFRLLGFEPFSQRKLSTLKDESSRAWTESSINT

SMILES: COc1ccc(Cn2c(CCCc3c[nH]c4ccccc34)nnc2[C@@H](Cc2c[nH]c3ccccc23)NC(=O)C(C)(C)N)cc1
IC50 [1]: 145 nM | Activity [2]: 0% | Kb [3]: 12 nM

SMILES: COc1ccc(Cn2c(CCc3ccccc3)nnc2[C@@H](Cc2c[nH]c3ccccc23)NC(=O)C(C)(C)N)c(OC)c1
IC50 [1]: 60 nM | Activity [2]: 0% | Kb [3]: 17 nM

SMILES: COc1ccc(Cn2c(Cc3ccccc3)nnc2[C@@H](Cc2c[nH]c3ccccc23)NC(=O)C(C)(C)N)c(OC)c1
IC50 [1]: 560 nM | Activity [2]: 0% | Activity ([3]; filed as antagonist): Antagonist

SMILES: COc1ccccc1Cn1c(Cc2ccccc2)nnc1[C@@H](Cc1c[nH]c2ccccc12)NC(=O)C(C)(C)N
IC50 [1]: 410 nM | Activity [2]: 66% | Activity ([3]; filed as partial agonist): Partial agonist

SMILES: COc1ccc(Cn2c(Cc3c[nH]c4ccccc34)nnc2[C@@H](Cc2c[nH]c3ccccc23)NC(=O)C(C)(C)N)cc1
IC50 [1]: 660 nM | Activity [2]: 0% | Activity ([3]; filed as antagonist): Antagonist

SMILES: COc1ccc(Cn2c(CCCc3ccccc3)nnc2[C@@H](Cc2c[nH]c3ccccc23)NC(=O)C(C)(C)N)cc1
Activity [2]: 0% | Kb [3]: 14 nM

SMILES: CC(C)(N)C(=O)N[C@H](Cc1c[nH]c2ccccc12)c1nnc(CCc2c[nH]c3ccccc23)n1CCc1c[nH]c2ccccc12
IC50 [1]: 150 nM | Activity [2]: 82% | Activity [6]: Partial agonist | Activity (Rattus norvegicus [4]): 0.27 g | Activity (Rattus norvegicus [5]): -25%

SMILES: COc1ccc(Cn2c(CCc3c[nH]c4ccccc34)nnc2[C@@H](Cc2c[nH]c3ccccc23)NC(=O)C(C)(C)N)c(OC)c1
IC50 [1]: 108 nM | Activity [2]: 0% | Activity (Rattus norvegicus [4]): 0.06 g | Kb [3]: 14 nM | Activity (Rattus norvegicus [5]): -63%

SMILES: COc1cc(Cn2c(CCc3ccccc3)nnc2[C@@H](Cc2c[nH]c3ccccc23)NC(=O)C(C)(C)N)cc(OC)c1
IC50 [1]: > 1000 nM | Activity [2]: 0% | Activity ([3]; filed as antagonist): Antagonist

SMILES: COc1ccc(Cn2c(Cc3ccccc3)nnc2[C@@H](Cc2c[nH]c3ccccc23)NC(=O)C(C)(C)N)cc1
IC50 [1]: 121 nM | Activity [2]: 0% | Activity (Rattus norvegicus [4]): 0.17 g | Activity ([3]; filed as antagonist): Antagonist | Activity (Rattus norvegicus [5]): -31%

SMILES: COc1ccccc1Cn1c(CCc2c[nH]c3ccccc23)nnc1[C@@H](Cc1c[nH]c2ccccc12)NC(=O)C(C)(C)N
Activity [2]: 50% | Activity ([3]; filed as partial agonist): Partial agonist

SMILES: Cc1[nH]c2ccccc2c1C[C@@H](NC(=O)[C@@H](N)Cc1c[nH]cn1)C(=O)N[C@@H](C)C(=O)N[C@@H](Cc1c[nH]c2ccccc12)C(=O)N[C@H](Cc1ccccc1)C(=O)N[C@@H](CCCCN)C(N)=O [EXAMORELIN] (H-H[dTrp(2-Me)]AW[dF]K-NH2)
Activity (Rattus norvegicus [12]): 1.01 g | Activity (Rattus norvegicus [13]): 170 ng/mL

Continued, in another order:

IC50 [1]: 11 nM | Activity [2]: 0% | Kb [3]: 5 nM
SMILES: COc1ccc(Cn2c(CCc3ccccc3)nnc2[C@@H](Cc2c[nH]c3ccccc23)NC(=O)C(C)(C)N)cc1
Activity (Rattus norvegicus [4]): 0.2 g | Activity (Rattus norvegicus [5]): -10%

IC50 [1]: 11 nM | Activity [2]: 18% | EC50 [6]: 15 nM
SMILES: CC(C)(N)C(=O)N[C@H](Cc1c[nH]c2ccccc12)c1nnc(CCCc2c[nH]c3ccccc23)n1CCc1ccccc1
Activity (Rattus norvegicus [4]): 0.75 g | Activity (Rattus norvegicus [5]): -21%

IC50 [1]: 21 nM | Activity [2]: 16% | EC50 [6]: 12 nM
SMILES: Cc1ccc(Cn2c(CCCc3ccccc3)nnc2[C@@H](Cc2c[nH]c3ccccc23)NC(=O)C(C)(C)N)cc1
Activity (Rattus norvegicus [4]): 0.74 g | Activity (Rattus norvegicus [5]): -55%

IC50 [1]: 55 nM | Activity [2]: 28% | Activity [6]: Partial agonist
SMILES: CC(C)(N)C(=O)N[C@H](Cc1c[nH]c2ccccc12)c1nnc(CCc2c[nH]c3ccccc23)n1Cc1ccc(Cl)c(Cl)c1
Activity (Rattus norvegicus [4]): 0.41 g | Activity (Rattus norvegicus [5]): -45%

IC50 [1]: 14 nM | Activity [2]: 85% | EC50 [6]: 140 nM
SMILES: CC(C)(N)C(=O)N[C@H](Cc1c[nH]c2ccccc12)c1nnc(CCCc2c[nH]c3ccccc23)n1CCc1c[nH]c2ccccc12
Activity (Rattus norvegicus [4]): 0.22 g | Activity (Rattus norvegicus [5]): 54%

IC50 [1]: 33 nM | Activity [2]: 30% | EC50 [6]: 49 nM
SMILES: CC(C)(N)C(=O)N[C@H](Cc1c[nH]c2ccccc12)c1nnc(CCCc2c[nH]c3ccccc23)n1Cc1ccccc1
Activity (Rattus norvegicus [4]): 0.01 g | Activity (Rattus norvegicus [7]): 0.46 g | Activity (Rattus norvegicus [8]): 0.25 g | Activity (Rattus norvegicus [9]): 0.25 g | Activity (Rattus norvegicus [10]): 0.08 g | Activity (Rattus norvegicus [11]): 13 ng/mL | Activity (Rattus norvegicus [5]): -97%

— ChEMBL document CHEMBL1143012, “Synthesis and pharmacological in vitro and in vivo evaluations of novel triazole derivatives as ligands of the ghrelin receptor. 1” (J Med Chem, 2007)
